The results in this text go back to ChEMBL document CHEMBL3352666, “Human Toll-like receptor 8-selective agonistic activities in 1-alkyl-1H-benzimidazol-2-amines” (J Med Chem, 2014).

Structures are written as SMILES. The source made the active and inactive calls. The calls are words filed in the database; no cut-off is given here.

Assay [1] has as its target T1, Toll-like receptor 8 (Homo sapiens) (UniProt Q9NR97).
T1 sequence (whole entry): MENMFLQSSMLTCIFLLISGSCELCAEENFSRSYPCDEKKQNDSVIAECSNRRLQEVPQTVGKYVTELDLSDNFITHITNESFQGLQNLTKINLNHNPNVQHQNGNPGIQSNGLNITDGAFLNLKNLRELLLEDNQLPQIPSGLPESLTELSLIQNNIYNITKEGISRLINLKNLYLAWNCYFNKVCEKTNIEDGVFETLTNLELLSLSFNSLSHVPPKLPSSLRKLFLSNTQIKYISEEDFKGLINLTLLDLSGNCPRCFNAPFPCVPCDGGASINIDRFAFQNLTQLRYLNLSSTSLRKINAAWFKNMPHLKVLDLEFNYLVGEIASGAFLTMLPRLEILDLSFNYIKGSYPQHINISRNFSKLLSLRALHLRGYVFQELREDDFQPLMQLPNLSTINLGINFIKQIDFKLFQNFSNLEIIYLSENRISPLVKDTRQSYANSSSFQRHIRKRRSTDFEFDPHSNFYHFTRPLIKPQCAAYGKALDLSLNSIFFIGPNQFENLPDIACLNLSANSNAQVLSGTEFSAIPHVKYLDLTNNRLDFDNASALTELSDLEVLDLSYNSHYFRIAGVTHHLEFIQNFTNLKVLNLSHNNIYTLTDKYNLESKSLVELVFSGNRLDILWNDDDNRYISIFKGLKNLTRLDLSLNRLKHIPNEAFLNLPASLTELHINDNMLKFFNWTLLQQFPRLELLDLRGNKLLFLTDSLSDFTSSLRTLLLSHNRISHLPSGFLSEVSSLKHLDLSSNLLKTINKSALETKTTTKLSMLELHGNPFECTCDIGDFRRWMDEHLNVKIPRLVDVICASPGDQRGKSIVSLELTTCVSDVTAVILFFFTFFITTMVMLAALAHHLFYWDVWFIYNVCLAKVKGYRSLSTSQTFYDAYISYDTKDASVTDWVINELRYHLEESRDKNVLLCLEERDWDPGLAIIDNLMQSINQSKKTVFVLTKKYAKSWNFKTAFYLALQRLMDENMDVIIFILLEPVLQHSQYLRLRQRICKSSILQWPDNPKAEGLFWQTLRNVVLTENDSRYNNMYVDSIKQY
The experiment in a line: Induction of TLR8-mediated IL-12p40 in human PBMC after 12 hrs by immunoassay. The procedure, abridged: (§1)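 Fresh PBMCs were isolated from venous blood on Ficoll-Hypaque gradients and plated at 10^5 cells in 100 µL per well. They were stimulated 12 h with graded compound concentrations. Centrifuged supernatants were assayed in duplicate by multiplexed analyte-specific cytokine bead array.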

Assay [2] concerns the target T1, Toll-like receptor 8 (Homo sapiens). The experiment in a line: Induction of TLR8-mediated IFN-gamma in human PBMC after 12 hrs by immunoassay. The procedure, abridged: as §1
A short description of assay [3]: Upregulation of CD69 expression in human NK cells at 0.1 to 10 ug/ml measured after overnight incubation by flow cytometry. Format: functional, cell-based. The procedure, abridged:
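Heparin-anticoagulated whole blood from healthy volunteers was stimulated with graded concentrations at 37 °C overnight. It was then stained 30 min at 37 °C in the dark with CD3-PE, CD56-APC and CD69-PE-Cy7, followed by one-step erythrocyte lysis and fixation. NK cells were gated as CD3-CD56+ from 100,000 events. Values are means of duplicates from a representative experiment.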
(In general: A flow cytometer gives signals particle by particle.)

On to `CCCCCn1c(N)nc2c(C)cccc21`, for which the outcome in assay [1] and in assay [2] was Active. Moreover, the outcome in assay [3] was inactive.
